Calls of active or inactive are those of the source.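 Rule for the calls, unless noted: active = viability loss from added drug above about 55%, and viability with drug at most 40%, in both replicates (limit read from the data, passing the limit was not always enough); inconclusive = both conditions met in only one replicate; inactive = neither replicate meets both conditions.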
Key:
[1] = SK-BR-3 cell growth inhibitors, pilot screen, 24 h, human (AID 572;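 active = viability at or below 10% of carrier control in both of two separate runs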;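 note: compound exposure lasted between 18 and 24 h rather than exactly 24 h; 100% = carrier-treated control wells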); settings: SK-BR-3 viability, CellTiter-Glo luminescence, at 10 µM, stronger effect = lower value
[2] = HUVEC growth inhibition – cell-based, human, primary screen (AID 575;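 active = viability at or below 30% in both replicate assays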;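 note: 100% = median of untreated cell wells with 0.1% DMSO on each plate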); settings: HUVEC proliferation, CellTiter-Glo luminescence, 72 h; at 10 µM; stronger effect = lower value
Outline: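 Material: primary human umbilical vein endothelial cells / Schedule: 72 h exposure, 37 °C, 5% CO2, 30 min RT equilibration / Signal: ATP-based CellTiter-Glo luminescent read / Read-out basis: percent of median DMSO-control luminescence / Control set: 32 DMSO-only cell-control wells (high), 32 MePR drug-control wells (low) per plate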

[3] = growth inhibitors of H69AR lung tumor, primary screen, human, duplicate replicates (AID 580;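 active = viability at or under a set limit in both replicates, limit being median viability minus 3 SD, cut at about 48% in these data, passing the limit was not always enough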;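 note: 100% = mean luminescence of untreated wells and 0% = no signal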); settings: H69AR lung tumor cells viability, ATP luminescence, 72 h; at 10 µM; stronger effect = lower value
[4] = reversal of MRP1-mediated doxorubicin resistance, pilot screen, H69AR cells, doxorubicin co-treatment (AID 601); settings: CellTiter-Glo, 72 h, at 10 µM; for differential viability (reversal): stronger effect = higher value
[5] = 384-well plate pilot, post-Golgi transport modulator project, inhibition of yeast transport mutant growth (AID 636; in the data active = inhibition above about 31%); settings: absorbance 615 nm, about 18 h, stronger effect = higher value
[6] = growth suppression of yeast trafficking mutant, preliminary HTS, modulators of trafficking downstream of Golgi apparatus project, 1536-format plate, OD 615 nm (AID 637; in the data active = inhibition above about 30%); settings: yeast transport mutant growth, absorbance 615 nm, 18 h; stronger effect = higher value
[7] = H69AR cells + 2 uM doxorubicin, measured here: viability with 2 uM doxorubicin, stronger effect = lower value
[8] = H69AR cells, compound alone cytotoxicity

| Structure (SMILES) | viability [1] | viability [2] | viability [3] | differential viability (reversal) ([4]; H69AR cells + 2 uM doxorubicin) | viability [4, 7] | viability [4, 8] | inhibition [5] | inhibition [6] |
| --- | --- | --- | --- | --- | --- | --- | --- | --- |
| CCN1C(=O)CC(N2CCC(Nc3ccc(F)cc3)CC2)C1=O (centres undefined) | 78% (inactive) | 93.5% (inactive) | 92.3% (inactive) | 1.94% (inactive) | 90.3% | 92.3% | -0.65% (inactive) | -0.98% (inactive) |
| C=CCOC(=O)CC(NC(=O)c1ccccc1)c1ccccc1 (centres undefined) | 110% (inactive) | 108% (inactive) | 105% (inactive) | 19.7% (inactive) | 85.3% | 105% | -3.73% (inactive) | -5.45% (inactive) |
| CCN(CC)CCNC(=O)c1cc(Cl)c(N)cc1OC | 89% (inactive) | 85.9% (inactive) | 93.8% (inactive) | -8.38% (inactive) | 102% | 93.8% | -3.25% (inactive) | -2.5% (inactive) |
| CN(C)CCOC(c1ccccc1)c1ccccc1 | 78% (inactive) | 86.9% (inactive) | 87.6% (inactive) | 5.28% (inactive) | 82.3% | 87.6% | -1.69% (inactive) | 2.5% (inactive) |
| CCOc1ccccc1-n1c(SCC(=O)NC2CCCC2)nnc1-c1ccoc1C | 77% (inactive) | 97% (inactive) | 93% (inactive) | 1.66% (inactive) | 91.3% | 93% | 0.91% (inactive) | -4.92% (inactive) |
| O=C(c1ccco1)N1CCN(CCCCN2C(=O)c3ccccc3C2=O)CC1 | 102% (inactive) | 90.5% (inactive) | 79.9% (inactive) | -12.3% (inactive) | 92.2% | 79.9% | -1.04% (inactive) | 0.32% (inactive) |
| COC(=O)CSc1nnc(-c2ccc(OC)cc2OC)o1 | 77% (inactive) | 93.1% (inactive) | 109% (inactive) | 16.5% (inactive) | 92.8% | 109% | -2.67% (inactive) | -5.64% (inactive) |
| COc1cc(C(=O)Nc2cc(C)ccn2)cc(OC)c1OC | 90% (inactive) | 89.5% (inactive) | 97.5% (inactive) | 17.6% (inactive) | 79.9% | 97.5% | 0.55% (inactive) | -6.13% (inactive) |
| CS(=O)(=O)N(Cc1ccccc1)c1ccc(C(=O)N2CCOCC2)cc1 | 95% (inactive) | 105% (inactive) | 97.7% (inactive) | 6.74% (inactive) | 91% | 97.7% | -2.86% (inactive) | -5.57% (inactive) |
| CCCCNC(=O)c1nnn(-c2ccccc2)c1N | 88% (inactive) | 113% (inactive) | 92.2% (inactive) | -0.63% (inactive) | 92.8% | 92.2% | 4.03% (inactive) | 2.3% (inactive) |
| CN(C(=O)C1CCOC1)c1nnc(-c2cccnc2)s1 (centres undefined) | 92% (inactive) | 101% (inactive) | 88.5% (inactive) | 4.19% (inactive) | 84.3% | 88.5% | -1.23% (inactive) | 19.4% (inactive) |
| c1coc(CN2CN=C(Nc3nc4ccccc4s3)NC2)c1 | 91% (inactive) | 115% (inactive) | 96.4% (inactive) | -0.14% (inactive) | 96.5% | 96.4% | -2.3% (inactive) | -4.18% (inactive) |
| O=S(=O)(c1ccc(N2CCN(c3ccc(F)cc3)CC2)cc1)N1CCCC1 | 111% (inactive) | 77.2% (inactive) | 75.7% (inactive) | -4.83% (inactive) | 80.6% | 75.7% | -0.91% (inactive) | 15.4% (inactive) |
| CCOC(=O)C1=C(c2ccccc2)N2CCS(=O)(=O)N=C2S1 | 92% (inactive) | 96.9% (inactive) | 90.2% (inactive) | 6.51% (inactive) | 83.7% | 90.2% | -2.13% (inactive) | 0% (inactive) |
| O=C1NC(=O)C(c2ccccc2)(c2ccccc2)N1 | 111% (inactive) | 75.6% (inactive) | 98% (inactive) | 7.3% (inactive) | 90.7% | 98% | 2.86% (inactive) | -1% (inactive) |
| Fc1cccc(Cl)c1Cn1nnc2c(NCc3ccccn3)ncnc21 | 76% (inactive) | 92.9% (inactive) | 105% (inactive) | 14.2% (inactive) | 91.1% | 105% | -4.66% (inactive) | -4.84% (inactive) |
| CCCC(=O)Nc1ccc(C(=O)O)cc1NC(=O)CCC | 77% (inactive) | 97.3% (inactive) | 96.3% (inactive) | -23% (inactive) | 119% | 96.3% | -3.56% (inactive) | 1.45% (inactive) |
| CC(=O)C1=C(NC(=O)c2ccccc2F)C[C@@H]2[C@H]1C2(C)C | 90% (inactive) | 99.2% (inactive) | 91.3% (inactive) | 1.76% (inactive) | 89.5% | 91.3% | -10.7% (inactive) | -3.55% (inactive) |
| COc1cccc(CC(=O)Nn2c(C)nc3ccccc3c2=O)c1 | 83% (inactive) | 115% (inactive) | 99.3% (inactive) | 11.8% (inactive) | 87.5% | 99.3% | -3.07% (inactive) | -5.27% (inactive) |
| C[C@H](CCC(=O)O)[C@H]1CC[C@H]2[C@@H]3C(=O)C[C@@H]4CC(=O)CC[C@]4(C)[C@H]3CC(=O)[C@]12C | 128% (inactive) | 88.9% (inactive) | 96% (inactive) | -6.55% (inactive) | 102% | 96% | 0.65% (inactive) | -0.83% (inactive) |
| O=C(CCn1c(=O)sc2ccccc21)NCc1ccc2c(c1)OCO2 | 75% (inactive) | 111% (inactive) | 99.9% (inactive) | 8.43% (inactive) | 91.5% | 99.9% | -0.81% (inactive) | -2.91% (inactive) |
| CCOC(=O)c1ccc(NC(=O)N2CCN(Cc3cccc(F)c3)CC2)cc1 | 91% (inactive) | 105% (inactive) | 84.4% (inactive) | -9.16% (inactive) | 93.6% | 84.4% | -5.21% (inactive) | 0.91% (inactive) |
| CCN1CCN(c2nc3c(c(=O)n(C)c(=O)n3C)n2Cc2cccc3ccccc23)CC1 | 87% (inactive) | 104% (inactive) | 87.7% (inactive) | 3.33% (inactive) | 84.4% | 87.7% | -6.58% (inactive) | 0.91% (inactive) |
